Assay results of several laboratories.
Converted amounts (≈) assume the structure as drawn.
Organism: Escherichia coli
Read-out: microbial growth

Cc1cc(/C=C2\Sc3ccccc3N2CCCN2CCCCC2)c2ccccc2[n+]1C.[I-] — MIC (broth dilution; ATCCBAA2469): 4 µg/mL
C[C@H](CCC(=O)NCCCNCCCCNCCCN)[C@H]1CC[C@H]2[C@@H]3CC=C4C[C@@H](O)CC[C@]4(C)[C@H]3CC[C@]12C — MIC (broth dilution; MG1655; 20 h): 64 µg/mL (≈ 115 µM)
COC(=O)c1cc(-c2cccc(NC(=O)Nc3ccccc3F)c2)on1 — MIC (broth dilution; ATCC25922): > 64 µg/mL
COc1cc(O)c2c(c1)/C=C/C[C@H](O)[C@H](O)C(=O)/C=C/C[C@H](C)OC2=O — MIC: > 500 µg/mL
CCCCCCC#Cc1cncc(-c2nnc(Sc3ccc([N+](=O)[O-])cc3[N+](=O)[O-])n2C)c1 — MIC: ≥ 20 µg/mL
CC1CCN(CCCN2/C(=C/c3cc[n+](C)c4ccccc34)Sc3ccccc32)CC1.[I-] — MIC (broth dilution; ATCCBAA2469): 0.5 µg/mL
COC(=O)c1cc(-c2cccc(NC(=O)Nc3cc(OC)ccc3OC)c2)on1 — MIC (broth dilution; ATCC25922): > 64 µg/mL
CC(=O)C1=C(O)C(CC(C)C)NC1=O (stereo not shown) — MIC (K12, K12): > 200 µg/mL
CCCCCCCCCCCC(=O)OC[C@H]1O[C@@H](n2cc(C)c(=O)[nH]c2=O)C[C@@H]1O — MIC (broth dilution): 2 µg/mL (≈ 4.71 µM)
COC(=O)c1cc(-c2cccc(NC(=S)Nc3cccc(Cl)c3)c2)on1 — MIC (broth dilution; ATCC25922): > 64 µg/mL
C[n+]1c(/C=C/c2ccc(O)cc2)cc(/C=C2\Sc3ccccc3N2CCCN2CCOCC2)c2ccccc21.[I-] — MIC (broth dilution; ATCCBAA2469): 8 µg/mL
Fc1c(F)c(F)c(F)c(F)c1F — MIC (ATCC25922): > 250 µg/mL
CC1(C)S[C@@H]2[C@H](NC(=O)[C@H](N)c3ccccc3)C(=O)N2[C@H]1C(=O)O — MIC (broth dilution; ATCCBAA2469): > 64 µg/mL
C[C@H]1COc2c(N3CCN(C)CC3)c(F)cc3c(=O)c(C(=O)O)cn1c23 — MIC (broth dilution; ATCC25922): 0.0156 µg/mL (≈ 0.0432 µM)
C[C@H]1COCCN1c1nc(NCc2cccnc2C(F)(F)F)c2cccnc2n1 — MIC (broth dilution; 25922): 128 µg/mL (≈ 317 µM)
CO[C@H]1/C=C/O[C@@]2(C)Oc3c(C)c(O)c4c(O)c(c(/C=N/N5CCN(C)CC5)c(O)c4c3C2=O)NC(=O)/C(C)=C\C=C\[C@H](C)[C@H](O)[C@@H](C)[C@@H](O)[C@@H](C)[C@H](OC(C)=O)[C@@H]1C — MIC (broth dilution; ATCCBAA2469): > 64 µg/mL
COC(=O)c1cc(-c2cccc(NC(=O)Nc3ccc(C(F)(F)F)cc3)c2)on1 — MIC (broth dilution; ATCC25922): > 64 µg/mL
C[n+]1c(/C=C/c2c[nH]c3ccccc23)cc(/C=C2\Sc3ccccc3N2CCCN2CCOCC2)c2ccccc21.[I-] — MIC (broth dilution; ATCCBAA2469): 64 µg/mL
COC(=O)c1cc(-c2cccc(NC(=O)Nc3ccc(F)cc3)c2)on1 — MIC (broth dilution; ATCC25922): > 64 µg/mL
